Assay results taken from BindingDB's records for doi:10.1021/jm100062h (Ferrara University, 2010).

Columns and labels:
[1] = target: T1, Transient receptor potential cation channel subfamily A member 1 (Homo sapiens, UniProt O75762); assay: Activation of TRPA1 channel
Summary of the method: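 Cell lines transfected with TRPA1 and loaded with a calcium-sensitive dye, read on FLIPR. Calcium influx is counted as the change in fluorescence above background. Each material was tested by preincubation or by direct addition. Calcium counts are expressed as a percentage of the control calcium count.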

[2] = target: T1, Transient receptor potential cation channel subfamily A member 1; assay: Antagonist activity at human TRPA1 channel expressed in CHO cells assessed as inhibition of cinnamaldehyde-induced intracellular calcium influx

T1 sequence (O75762 whole entry): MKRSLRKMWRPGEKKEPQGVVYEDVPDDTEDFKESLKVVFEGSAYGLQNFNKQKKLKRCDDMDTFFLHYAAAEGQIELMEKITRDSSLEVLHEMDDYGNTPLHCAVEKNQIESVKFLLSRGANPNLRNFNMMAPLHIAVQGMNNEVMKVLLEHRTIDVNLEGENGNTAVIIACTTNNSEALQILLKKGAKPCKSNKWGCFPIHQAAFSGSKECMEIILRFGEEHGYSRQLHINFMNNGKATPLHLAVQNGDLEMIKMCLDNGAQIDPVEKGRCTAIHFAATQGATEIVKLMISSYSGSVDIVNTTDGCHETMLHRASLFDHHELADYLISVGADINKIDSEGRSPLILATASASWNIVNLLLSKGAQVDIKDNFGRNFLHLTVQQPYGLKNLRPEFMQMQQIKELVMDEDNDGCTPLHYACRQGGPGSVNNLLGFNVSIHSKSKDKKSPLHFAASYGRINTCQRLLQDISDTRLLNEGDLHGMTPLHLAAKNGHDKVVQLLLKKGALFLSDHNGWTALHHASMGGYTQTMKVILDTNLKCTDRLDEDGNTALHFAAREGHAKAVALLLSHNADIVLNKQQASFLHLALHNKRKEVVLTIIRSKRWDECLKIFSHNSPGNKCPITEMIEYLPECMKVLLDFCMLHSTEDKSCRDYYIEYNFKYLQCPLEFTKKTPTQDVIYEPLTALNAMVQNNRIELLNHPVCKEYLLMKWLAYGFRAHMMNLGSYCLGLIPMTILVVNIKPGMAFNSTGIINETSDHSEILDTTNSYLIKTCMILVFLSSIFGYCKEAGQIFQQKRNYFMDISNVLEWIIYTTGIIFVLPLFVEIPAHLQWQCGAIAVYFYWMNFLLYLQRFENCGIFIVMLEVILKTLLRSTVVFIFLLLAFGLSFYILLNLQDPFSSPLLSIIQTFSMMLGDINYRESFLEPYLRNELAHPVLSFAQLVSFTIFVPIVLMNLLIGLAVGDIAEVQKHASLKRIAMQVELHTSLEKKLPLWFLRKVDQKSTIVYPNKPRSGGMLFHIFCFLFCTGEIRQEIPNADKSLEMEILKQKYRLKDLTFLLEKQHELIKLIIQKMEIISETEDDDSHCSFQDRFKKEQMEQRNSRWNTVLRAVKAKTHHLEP

SMILES	EC50 [1]	IC50 [2]
CC(C)[C@@H]1CC[C@@H](C)C[C@H]1O	28.4 µM	
CCC(N=O)C(C)=Cc1cncc2ccccc12 (stereo unspecified) [1-(isoquinolin-4-yl)-2-methylpent-1-en-3-one oxime]		> 100 µM
CCC(N=O)C(C)=Cc1cnccc1C (stereo unspecified) [2-methyl-1-(4-methylpyridin-3-yl)pent-1-en-3-one oxime]		> 100 µM
CCC(N=O)C(C)=Cc1ccc(C(F)(F)F)nc1 (stereo unspecified) [2-methyl-1-(6-(trifluoromethyl)pyridin-3-yl)pent-1-en-3-one oxime]		> 100 µM
CCC(N=O)C(C)=Cc1ccc(C)nc1 (stereo unspecified) [2-methyl-1-(6-methylpyridin-3-yl)pent-1-en-3-one oxime]		> 100 µM
CCC(N=O)C(C)=Cc1cnc2ccccc2c1 (stereo unspecified) [2-methyl-1-(quinolin-3-yl)pent-1-en-3-one oxime]		> 100 µM
